For nine molecules, EC50 and Activity results are on record in ChEMBL document CHEMBL1146552, “Cytotoxic diterpenes from Scoparia dulcis” (2003).

A short description of assay [1]: (§1) Cytotoxicity against human SCL cells by MTT assay. It is filed as functional. As to conditions: read-out: ED50 (the source's name). In outline: (§2)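 Human stomach cancer cells grown in RPMI-1640 complete medium; test materials prepared and cells cultured in medium with 0.25% DMSO. Serial dilutions at 250, 125, 62.5, 31.25 and 15.63 μg/mL, three replicates per concentration. Percent mortality by MTT, with cells in medium or medium-DMSO taken as 100% survival; ED50 (μM) derived, mean ± standard error. Vinblastine sulfate and mitomycin C as positive controls.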

Assay [2] in a line: Cytotoxicity against human SCL6 cells by MTT assay. It is filed as functional. As to conditions: read-out: ED50 (the source's name). The gist of the method: as §2
The nature of assay [3]: (§3) Cytotoxicity against human SCL37'6 cells by MTT assay. It is filed as functional. As to conditions: read-out: ED50 (the source's name). In outline:
as §2
On the technique in general: Formazan colour is commonly taken as a measure of viable cells.

A short description of assay [4]: (§4) Cytotoxicity against human SCL9 cells by MTT assay. The format is functional. As to conditions: read-out: ED50 (the source's name). In outline: as §2
A short description of assay [5]: (§5) Cytotoxicity against human KATO III cells by MTT assay. The format is functional, KATO III cell. As to conditions: read-out: ED50 (the source's name). In outline: as §2
The next assay has as its system NUGC-4. The assay is described as follows: Cytotoxicity against human NUGC4 cells by MTT assay. It is filed as functional. As to conditions: for EC50: read-out: ED50 (the source's name). In outline: as §2
The subject of another assay is SCL. The assay is described as §1. It is filed as functional. In outline: as §2
The subject of a further assay is SCL37'6. The description is as §3. The format is functional. In outline: as §2
The next assay has as its system SCL9. The description is as §4. It is filed as functional. The gist of the method:
as §2

Another assay relates to KATO III cell. The description is as §5. The format is functional. In outline: as §2
The test system of another assay is SCL-6 (Homo sapiens). The assay is described as follows: Cytotoxicity against human SCL6 cells by MTT assay.

SMILES strings stand for the structures. Counter-ions that a name gives are not always drawn. Calls of active or inactive are those of the source. The calls are words filed in the database; no cut-off is given here.

Consider `CC1(C)[C@@H](O)CC[C@@]2(C)[C@H]1[C@H](OC(=O)c1ccccc1)C[C@H]1CC(=O)[C@]3(C)CC[C@]12C3`, for which the EC50 in assay [1] came to 19.5 µM; in assay [2], 62.9 µM; in assay [3], 45.8 µM; in assay [4] it was 57.9 µM; in [5], 71.7 µM; in the assay on NUGC-4, 123 µM.

Regarding `CC1(C)CC[C@]2(C)CC[C@]3(C)[C@H]4CC=C5[C@@H](CC[C@H](O)C5(C)C)[C@]4(C)CC[C@@]3(C)[C@@H]2C1`, the result with SCL, in the assay on SCL37'6, with SCL9, in the assay with KATO III cell, with NUGC-4 and in the assay on SCL-6 (Homo sapiens) was inactive.

`COc1ccc2[nH]c(=O)oc2c1`: the result in the assay on SCL, in the assay on SCL37'6, in the assay with SCL9, with KATO III cell, in the assay with NUGC-4 and with SCL-6 (Homo sapiens) was inactive.

Consider `C[C@@]12CC[C@]3(C1)[C@H](CC2=O)C[C@@H](OC(=O)c1ccccc1)[C@@H]1[C@]3(C)CCC[C@]1(C)C(=O)O` [4-EPI-SCOPADULCIC ACID B], for which the EC50 in [1] amounted to 37 µM; in [2] it was 137 µM; in [3] it was 59.3 µM; in assay [4] it was 48.3 µM; in [5], 124 µM; in the assay on NUGC-4 it was 110 µM.

With `C[C@@]12CC[C@]3(C1)[C@@H](C[C@@H](OC(=O)c1ccccc1)[C@H]1[C@](C)(CO)CCC[C@@]13C)C[C@@H]2O` [DULCIDIOL], the EC50 in assay [1] was 45.3 µM; in assay [2], 46 µM; in assay [3], 42.6 µM; in assay [4], 41.6 µM; in assay [5], 29 µM; with NUGC-4, 105 µM.

On to `CO[C@@]12[C@H](COC(N)=O)C3=C(C(=O)C(C)=C(N)C3=O)N1C[C@@H]1N[C@@H]12` [MITOMYCIN], for which the EC50 in [1] turned out to be 20.2 µM; in assay [2], 20.7 µM; in assay [3] it was 19 µM; in [4], 17.4 µM; in [5], 49 µM; in the assay on NUGC-4, 19.1 µM.

With `C=C1C[C@@H](OC(=O)c2ccccc2)C2[C@](C)(CO)CCC[C@]2(C)[C@@H]1CC/C(C)=C/CO` (some centres undefined) [SCOPADIOL], the EC50 was 22.8 µM in assay [1]; 12.2 µM in [2]; 8.9 µM in assay [3]; 12.2 µM in assay [4]; 9.7 µM in assay [5]; 16.6 µM in the assay with NUGC-4.

In the case of `C[C@@]12CC[C@]3(C1)[C@H](CC2=O)C[C@@H](OC(=O)c1ccccc1)[C@H]1[C@](C)(CO)CCC[C@@]13C` [SCOPADULCIOL], the EC50 came to 22 µM in assay [1]; 32.8 µM in assay [2]; 24.4 µM in assay [3]; 37.7 µM in [4]; 35.5 µM in assay [5]; 33.3 µM in the assay on NUGC-4.

For the molecule `CC[C@]1(O)C[C@@H]2CN(CCc3c([nH]c4ccccc34)[C@@](C(=O)OC)(c3cc4c(cc3OC)N(C)[C@H]3[C@@](O)(C(=O)OC)[C@H](OC(C)=O)[C@]5(CC)C=CCN6CC[C@]43[C@@H]65)C2)C1` [VINBLASTINE SULFATE], the EC50 in [1] stood at 5.9 µM; in [2] it was 6.1 µM; in assay [3], 5.3 µM; in [4], 5.3 µM; in assay [5], 6.1 µM; in the assay with NUGC-4 it was 5.3 µM.
